What was measured:
[1] = target: α-tocopherol transfer protein (α-TTP); settings: cited from earlier work
[2] = FRET assay of NBD-Toc transfer from α-TTP variants to SUVs; type: biochemical; settings: for Rate of NBD-Toc transfer to SUV, Rate: PC vesicles, 0.225 μM NBD-Toc, 2 μM α-TTP, 100 μM vesicles, room temperature; for Reduction of rate of transfer to SUVs: reduction relative to wild type; for Rate of NBD-Toc transfer to SUV, Rate^mut/Rate^wt: relative to wild type
How it was run: (§1)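 Each protein (4 μM) was preloaded with 0.45 μM NBD-Toc for 15 min in SET buffer (pH 7.4). It was then stopped-flow mixed at room temperature with 200 μM acceptor vesicles of 97% liver PC and 3% TRITC-PE (finals 0.225 μM, 2 μM, 100 μM). Vesicles were sonicated SUVs (~60 nm) or extruded LUVs (150 nm). NBD quench was normalised to initial fluorescence and fitted single-exponentially.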

[3] = FRET assay of NBD-Toc transfer from α-TTP variants to LUVs; type: biochemical; settings: for Rate of NBD-Toc transfer to LUV, Rate: PC vesicles, 0.225 μM NBD-Toc, 2 μM α-TTP, 100 μM vesicles, room temperature; for Rate of NBD-Toc transfer to LUV, Rate^mut/Rate^wt: relative to wild type
How it was run: as §1

[4] = Dual polarization interferometry of protein adsorption to immobilized bilayer; type: binding; settings: for Ads^mut/Ads^wt (0.50 μM injection): 0.50 μM protein injection; for Ads^mut/Ads^wt (1.0 μM injection): 1.0 μM protein injection; for Adsorption/binding to immobilized bilayers by DPI, % of wild type: injection concentration not stated; for Fold change in affinity: relative to wild type
How it was run: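 Recombinant α-TTP (E. coli BL21(DE3), glutathione affinity, thrombin-cleaved) was dialysed 1 h at 4 °C into pH 7.4 phosphate/137 mM NaCl buffer. It was injected at 25 μl/min for 8 min over a 90:10 DOPC:DOPS bilayer on a silicon oxynitride chip at 20 °C. Adsorbed mass was measured at 0.5 and 1.0 μM in quadruplicate, two channels each. Kd came from fitting Bmax against concentration.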

[5] = Filtration; type: binding; settings: compared with wild type
How it was run: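 Recombinant α-TTP (31.5 μg) was incubated with increasing concentrations of sonicated SUVs or extruded 150 nm LUVs in SET buffer for 30 min at room temperature. Mixtures were spun through 100 kDa-cutoff filters at 10,000g for 20 min to separate vesicle-bound from free protein. Protein was resolved on gels, stained with colloidal Coomassie and quantified by band densitometry.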

[6] = system: HepG2 cells; experiment: α-TTP-induced secretion of NBD-tocopherol from cultured hepatocytes; type: cell-based, Human; settings: transiently transfected HepG2; NBD-Toc fluorescence
How it was run: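 HepG2/C3A cells on collagen-coated coverslips (DMEM, 10% FBS) were transiently transfected with α-TTP variants in pcDNA3.1, with mock controls. At 30 h they received 5 μM lipoprotein-complexed NBD-tocopherol for 16–18 h at 37 °C, then 4 h in normal medium for secretion. Cells were fixed, permeabilised and DAPI-stained. NBD fluorescence was imaged at 40× over >14 fields per slide, normalised to cell number; expression was checked by Western blot.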

| Molecule | Adsorption/binding to immobilized bilayers by DPI, % of wild type [4] | Vesicle binding to SUVs (in words) [5] | Binding to immobilized bilayers, % of WT ([4]; printed "for LUVs") | Binding to immobilized bilayers, % of WT ([4]; printed "for SUVs") | Kd [1] | Rate of NBD-Toc transfer to SUV, Rate [2] | Reduction of rate of transfer to SUVs [2] | Rate of NBD-Toc transfer to SUV, Rate^mut/Rate^wt [2] | Rate of NBD-Toc transfer to LUV, Rate [3] | Rate of NBD-Toc transfer to LUV, Rate^mut/Rate^wt [3] | Ads^mut/Ads^wt (0.50 μM injection) [4] | Ads^mut/Ads^wt (1.0 μM injection) [4] | Fold change in affinity [4] | Inhibition of tocopherol secretion as compared to the wild-type TTP [6] |
| --- | --- | --- | --- | --- | --- | --- | --- | --- | --- | --- | --- | --- | --- | --- |
| Cc1c(C)c2c(c(C)c1O)CC[C@@](C)(CCC[C@H](C)CCC[C@H](C)CCCC(C)C)O2 [α-tocopherol] | – | – | – | – | ~0.025 µM | – | – | – | – | – | – | – | – | – |
| K217A: α-TTP mutant, surface Lys217 (helix A11) to Ala (protein, UniProt P49638 1-278, looked up, variant K217A) Alpha-tocopherol transfer …: MAEARSQPSAGPQLNALPDHSPLLQPGLAALRRRAREAGVPLAPLPLTDSFLLRFLRARDFDLDLAWRLLKNYYKWRAECPEISADLHPRSIIGLLKAGYHGVLRSRDPTGSKVLIYRIAHWDPKVFTAYDVFRVSLITSELIVQEVETQRNGIKAIFDLEGWQFSHAFQITPSVAKKIAAVLTDSFPLKVRGIHLINEPVIFHAVFSMIKPFLTEAIKERIHMHGNNYKQSLLQHFPDILPLEYGGEEFSMEDICQEWTNFIMKSEDYLSSISESIQ | 171% | essentially indistinguishable | 180% | 171% | – | 0.130 ± 0.011 s⁻¹ | – | 102% | 0.010 ± 0.004 s⁻¹ | 62% | 1.71 | 1.80 | – | – |
| F169A: α-TTP mutant, Phe169 to Ala (protein, UniProt P49638 1-278, looked up, variant F169A) Alpha-tocopherol transfer …: MAEARSQPSAGPQLNALPDHSPLLQPGLAALRRRAREAGVPLAPLPLTDSFLLRFLRARDFDLDLAWRLLKNYYKWRAECPEISADLHPRSIIGLLKAGYHGVLRSRDPTGSKVLIYRIAHWDPKVFTAYDVFRVSLITSELIVQEVETQRNGIKAIFDLEGWQFSHAAQITPSVAKKIAAVLTDSFPLKVRGIHLINEPVIFHAVFSMIKPFLTEKIKERIHMHGNNYKQSLLQHFPDILPLEYGGEEFSMEDICQEWTNFIMKSEDYLSSISESIQ | – | diminished vesicle binding | – | – | – | 0.067 ± 0.006 s⁻¹ | 47% | 53% | 0.008 ± 0.002 s⁻¹ | 48% | 0.33 | 0.51 | – | 2 fold |
| F169D: α-TTP mutant, Phe169 to Asp (helix A8) (protein, UniProt P49638 1-278, looked up, variant F169D) Alpha-tocopherol transfer …: MAEARSQPSAGPQLNALPDHSPLLQPGLAALRRRAREAGVPLAPLPLTDSFLLRFLRARDFDLDLAWRLLKNYYKWRAECPEISADLHPRSIIGLLKAGYHGVLRSRDPTGSKVLIYRIAHWDPKVFTAYDVFRVSLITSELIVQEVETQRNGIKAIFDLEGWQFSHADQITPSVAKKIAAVLTDSFPLKVRGIHLINEPVIFHAVFSMIKPFLTEKIKERIHMHGNNYKQSLLQHFPDILPLEYGGEEFSMEDICQEWTNFIMKSEDYLSSISESIQ | – | – | – | – | – | 0.015 ± 0.002 s⁻¹ | 88% | 12% | – | 0% | 0.18 | 0.23 | 14.3 | 5 fold |

Further lines, with some results ahead:

| Adsorption/binding to immobilized bilayers by DPI, % of wild type [4] | Vesicle binding to SUVs (in words) [5] | Binding to immobilized bilayers, % of WT ([4]; printed "for LUVs") | Binding to immobilized bilayers, % of WT ([4]; printed "for SUVs") | Molecule | Kd [1] | Rate of NBD-Toc transfer to SUV, Rate [2] | Reduction of rate of transfer to SUVs [2] | Rate of NBD-Toc transfer to SUV, Rate^mut/Rate^wt [2] | Rate of NBD-Toc transfer to LUV, Rate [3] | Rate of NBD-Toc transfer to LUV, Rate^mut/Rate^wt [3] | Ads^mut/Ads^wt (0.50 μM injection) [4] | Ads^mut/Ads^wt (1.0 μM injection) [4] | Fold change in affinity [4] | Inhibition of tocopherol secretion as compared to the wild-type TTP [6] |
| --- | --- | --- | --- | --- | --- | --- | --- | --- | --- | --- | --- | --- | --- | --- |
| 11% | diminished vesicle binding | – | – | F165D: α-TTP mutant, Phe165 to Asp (helix A8) (protein, UniProt P49638 1-278, looked up, variant F165D) Alpha-tocopherol transfer …: MAEARSQPSAGPQLNALPDHSPLLQPGLAALRRRAREAGVPLAPLPLTDSFLLRFLRARDFDLDLAWRLLKNYYKWRAECPEISADLHPRSIIGLLKAGYHGVLRSRDPTGSKVLIYRIAHWDPKVFTAYDVFRVSLITSELIVQEVETQRNGIKAIFDLEGWQDSHAFQITPSVAKKIAAVLTDSFPLKVRGIHLINEPVIFHAVFSMIKPFLTEKIKERIHMHGNNYKQSLLQHFPDILPLEYGGEEFSMEDICQEWTNFIMKSEDYLSSISESIQ | – | 0.013 ± 0.001 s⁻¹ | 90% | 10% | 0.009 ± 0.005 s⁻¹ | 56% | 0.11 | 0.19 | 12.2 | – |
| – | diminished vesicle binding | – | – | F165A: α-TTP mutant, Phe165 to Ala (protein, UniProt P49638 1-278, looked up, variant F165A) Alpha-tocopherol transfer …: MAEARSQPSAGPQLNALPDHSPLLQPGLAALRRRAREAGVPLAPLPLTDSFLLRFLRARDFDLDLAWRLLKNYYKWRAECPEISADLHPRSIIGLLKAGYHGVLRSRDPTGSKVLIYRIAHWDPKVFTAYDVFRVSLITSELIVQEVETQRNGIKAIFDLEGWQASHAFQITPSVAKKIAAVLTDSFPLKVRGIHLINEPVIFHAVFSMIKPFLTEKIKERIHMHGNNYKQSLLQHFPDILPLEYGGEEFSMEDICQEWTNFIMKSEDYLSSISESIQ | – | 0.037 ± 0.002 s⁻¹ | 71% | 29% | 0.005 ± 0.002 s⁻¹ | 34% | 0.37 | 0.45 | 5.1 | – |
